From PubChem
SUMO HTRF inh: inhibitors of human SUMOylation (UBC9) | inhibition, % at 35 µM | AID 2006 | P63279 | HTRF SUMOylation assay, SAE1/SAE2 + UBC9, in vitro | 290,000 tested, 0.36% active; in the data active means inhibition above about 50%, passing the limit was not always enough
NSD2 HMT inh: NSD2 (human) methyltransferase inhibition; O96028; NSD2 peptide methylation, AlphaScreen, 120 min; inhibition, % at 12.5 µM; 310,000 tested, 0.54% active; in the data active means inhibition above about 50%
TDP2 inh: TDP2 (human) inhibition, absorbance primary screen; recombinant TDP2, T5PNP hydrolysis, p-nitrophenol absorbance 415 nm; inhibition, % at 12.8 µM; 370,000 tested, 0.34% active;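 active means inhibition above the mean of all tested compounds plus 3 SD, set per campaign, cut at about 25% in these data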;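 further: 0% = DMSO with enzyme and 100% = buffer with substrate but no TDP2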
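Incubation: 2 h at 37 °C; Test system: recombinant human TDP2; Quantity: enzyme 120 nM; Read-out basis: percent inhibition; Medium: 50 mM Tris-HCl pH 7.5 with Mg2+, KCl, DTT, BSA; Repeats: single replicate; Compound: 12.8 µM single point, 1% DMSO; Signal: epi absorbance; Reagent: 5 mM T5PNP chromogenic substrate; Benchmarks: no-enzyme high, DMSO-plus-enzyme low.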
Fh CTSL1 inh: blocks F. hepatica cathepsin L1 in PFM18AAP counter-screen. 300,000 tested, 0.49% active. recombinant F. hepatica cathepsin L1, Z-Leu-Arg-MCA fluorescence. inhibition, % at 5.96 µM;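 active means inhibition above the mean of all tested compounds plus 3 SD, set per screening campaign, cut at about 17% in these data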;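 further: 0% = plate median of test compound wells and 100% = 1 µM Z-Phe-Ala-diazomethylketone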
Alpha artifact: interferes with AlphaScreen signal, flagging NSD2 false positives. AC35, µM (doses to about 10 µM), inactives show at the highest dose activity change, negative = signal loss. shares compounds with NSD2 HMT inh. AlphaScreen artifact counterscreen, preloaded methylated H4 peptide. AID 1053174. 1,500 tested, 9.4% active; call rule not given here
Starred values were filed as active, the others as inactive; / = not tested or not shown. Sampled rows, rich in hits. Any-hit rate of the full collection: about 1.2%.

SMILES | SUMO HTRF inh | NSD2 HMT inh | TDP2 inh | Fh CTSL1 inh | Alpha artifact
O=C1CC2(CCCCC2)CC(=O)N1CCc1ccccc1 | / | 74.5* | 0.4 | / | 1.4%
COc1ccc(S(=O)(=O)N2CCCCC2c2cc(C(=O)NCc3ccccc3)no2)cc1 (configuration not stated) | / | -1.2 | -0.5 | / | /
O=C1/C(=C/c2ccccc2)CN(C(=O)CCN2CCOCC2)C/C1=C\c1ccccc1 | / | 68.0* | 10.5 | / | -0.2%
COc1ccc(NC(C)C(=O)Nc2cccc(S(=O)(=O)N3CCOCC3)c2)cc1OC (configuration not stated) | / | 8.4 | 5.3 | / | /
CCOC(=O)N1CCN(C2=Nc3cccc4cccc2c34)CC1 | 34.1 | 71.0* | 6.1 | 0.7 | -4.2%
Cc1cccc(-n2c(O)c(C=Nc3ccccc3-c3n[nH]c(=S)[nH]c3=O)c3ccccc3c2=O)n1 | 16.6 | 2.5 | -15.8 | 8.4 | /
CC(C)N(Cc1ccccc1)C(=O)C1CCCN(c2ncnc3c2nc2n3CCCCC2)C1 (configuration not stated) | -8.9 | 53.9* | 13.2 | 1.9 | -3.4%
CCN(CC)CCCNc1nc(-n2nc(C)cc2C)nc2sc3c(c12)CC(C)(C)OC3 | 7.3 | 75.6* | -10.6 | 0.1 | -4.8%
CCOC(=O)C(CCCP(=O)(c1ccccc1)c1ccccc1)(NC(C)=O)C(=O)OCC | -12.9 | 59.9* | -18.4 | 5.0 | -4.8%
C[N+](C)(C)CCC(=O)N1C/C(=C/c2ccccc2)C(=O)/C(=C\c2ccccc2)C1 | / | 50.2* | 1.5 | / | -3.9%
COCC(=O)Nc1cc(C)cn(Cc2ccccc2Cl)c1=O | 17.8 | -1.0 | 1.1 | -0.1 | /
CCOC(=O)CN1C(=O)N2C[C@H]3CON(C)[C@H]3C[C@H]2c2ccccc21 | / | / | -0.3 | / | /
Cc1ccc(N2CS(=O)(=O)/C(=C/N(C)C)C2=O)cc1 | 9.6 | 64.0* | 8.6 | -0.5 | -1.1%
Cn1c(-c2ccc3c(c2)OCO3)cnc1NCc1ccccc1 | 3.9 | 6.0 | -0.5 | -2.5 | /
CCc1nc2ccc(C)cc2c(C(=O)NC2CCCCC2C)c1C (configuration not stated) | -13.9 | 75.0* | -3.9 | 1.0 | -1.9%
CCOc1ccc(NS(=O)(=O)c2ccc(C(=O)NCC3(N4CCCCC4)CCCCC3)cc2)cc1 | 12.6 | 1.6 | 15.6 | 11.5 | /
O=C1C=C(NCc2ccccc2)c2ccccc2C1=O | 99.1 | 140.3* | 23.4 | / | -1.9%
CC1(CC(=O)N/N=C/c2cc([N+](=O)[O-])c(O)cc2O)OCCO1 | 14.7 | 59.8* | -5.0 | 5.5 | 0.5%
COC1=C(Br)C(=O)c2nc(C)ccc2C1=O | / | 185.6* | 25.3* | / | -7.7%
CC[C@]1(C(=O)OC)[C@H]2C(=O)N(C)C(=O)[C@H]2[C@H]2CN=C(SCc3ccc(OC)cc3)N21 | / | / | -2.3 | / | /
C[C@H]1CN([C@@H](C)CO)C(=O)CCCn2cc(nn2)CO[C@@H]1CN(C)C(=O)Nc1ccc2c(c1)OCCO2 | / | / | -7.0 | / | /
COc1cc(NC(=O)CCn2c(=O)oc3ccccc32)cc(OC)c1OC | -12.2 | 51.1* | -3.6 | -1.9 | 3.1%
COc1ccc(-c2cn[nH]c2N)cc1 | 18.4 | 62.6* | -22.8 | -3.8 | -3.3%
O=C1c2ccccc2C(=O)N1CCC(c1ccc(F)cc1)c1ccco1 (configuration not stated) | 33.8 | 118.9* | -15.2 | 18.0* | -1.8%
C[C@@H]1ON(C)[C@H]2C[C@H]3c4cc(-c5ccc6c(c5)OCO6)ccc4CCN3C[C@@H]12 | / | / | 2.3 | / | /
SMILES | SUMO HTRF inh | NSD2 HMT inh | TDP2 inh | Fh CTSL1 inh | Alpha artifact
O=C(Cc1ccc(Br)cc1)Nc1ncc([N+](=O)[O-])s1 | 23.0 | 50.2* | 3.1 | -4.1 | 0.0%
CC1(C)NC(=O)N(CCOCCOc2c(Cl)cc(Cl)cc2Cl)C1=O | 12.3 | 124.9* | 9.0 | -2.5 | -4.8%
CSc1ncccc1C(=O)Nc1nc2c(C)cccc2s1 | -7.1 | 104.1* | -18.0 | 3.5 | -1.2%
Nn1c(SCC(=O)Nc2nccs2)nnc1-c1cc(-c2ccc(F)cc2)n[nH]1 | / | -0.6 | -0.4 | / | /
COC1=C(N)C(=O)c2nc(C)ccc2C1=O | / | 189.2* | 21.5 | / | -1.4%
CC1(C)NC(=O)N(CCOCCOc2ccccc2)C1=O | 8.8 | -5.7 | -1.2 | -1.1 | /
CCCCc1c(-c2ccccc2OC)ncn1Cc1cccc(F)c1F | / | / | 2.1 | / | /
Cc1cc(=O)n(-c2ccc3ccccc3n2)[nH]1 | -87.8 | 85.9* | 4.6 | -3.2 | -5.1%
COC(=O)c1cccc(C(=O)N2CCCC(C(=O)c3ccccc3OC)C2)c1 (configuration not stated) | -0.6 | 2.1 | -1.7 | / | /
O=C(OCCN1CCN(C2CN(Cc3cn(Cc4ccccc4C(F)(F)F)nn3)S(=O)(=O)C2)CC1)c1cc2ccccc2o1 (configuration not stated) | / | / | -4.2 | / | /
CCCCc1c(-c2ccccc2OC)ncn1Cc1ccc(C)cc1 | / | / | -1.5 | / | /
COc1cc(/C=C/C(=O)OCC(=O)NNC(=O)c2cc(Cl)ccc2OC)ccc1O | / | 63.0* | -2.6 | / | 1.7%
